Experimental data gathered from unrelated publications.
Lines come from different studies, so protocols differ. pIC50: −log10 of the molar value.
Target: Prostaglandin G/H synthase 2 (PTGS2, Homo sapiens, UniProt P35354)
Effect on: enzyme activity
Action: inhibitor
One construct used (P35354 18-604): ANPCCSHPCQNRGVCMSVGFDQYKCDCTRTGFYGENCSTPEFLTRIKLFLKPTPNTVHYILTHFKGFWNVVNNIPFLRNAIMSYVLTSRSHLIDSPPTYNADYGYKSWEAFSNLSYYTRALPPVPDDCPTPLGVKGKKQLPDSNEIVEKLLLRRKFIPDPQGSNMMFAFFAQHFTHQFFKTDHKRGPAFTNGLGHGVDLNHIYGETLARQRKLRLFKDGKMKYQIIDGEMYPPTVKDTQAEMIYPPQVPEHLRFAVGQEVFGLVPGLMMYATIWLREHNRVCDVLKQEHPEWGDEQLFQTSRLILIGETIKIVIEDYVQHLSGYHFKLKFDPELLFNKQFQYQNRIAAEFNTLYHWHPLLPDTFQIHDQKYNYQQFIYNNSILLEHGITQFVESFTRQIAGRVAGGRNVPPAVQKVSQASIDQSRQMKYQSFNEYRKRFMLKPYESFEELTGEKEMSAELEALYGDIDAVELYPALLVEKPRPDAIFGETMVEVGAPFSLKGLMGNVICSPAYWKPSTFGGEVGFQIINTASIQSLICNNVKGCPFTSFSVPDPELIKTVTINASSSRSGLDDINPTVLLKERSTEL

SMILES | pIC50
O=C(COC(=O)c1ccccc1Nc1cccc(C(F)(F)F)c1)Nc1ccc(F)cc1 | 4.24
NS(=O)(=O)c1ccc(-n2nc(C(=O)NN=Cc3cccnc3)cc2-c2ccccc2)cc1 | 5.41
O=C(Nc1ccc(-c2ccccc2)cc1)c1cnn(-c2ccc([N+](=O)[O-])cc2)c1C(F)(F)F | 5.22
Cc1ccc(S(=O)(=O)NNC(=O)COC(=O)c2ccccc2Nc2cccc(C(F)(F)F)c2)cc1 | 5.05
Cc1ccc(S(=O)(=O)NNc2ccc([N+](=O)[O-])cc2[N+](=O)[O-])cc1 | 5.32
CC(=NNC(=O)c1cc(-c2ccccc2)n(-c2ccc(S(N)(=O)=O)cc2)n1)c1ccc(C)cc1 | 5.87
COc1cc(NC(=O)c2cnn(-c3ccc([N+](=O)[O-])cc3)c2C(F)(F)F)cc(OC)c1 | 5.24
Cc1ccc(S(=O)(=O)[N](Nc2ccc([N+](=O)[O-])cc2[N+](=O)[O-])[Sn]([Cl])[Cl])cc1 | 5.56
